Among the data in ChEMBL document CHEMBL1127381, “Synthesis and 5-lipoxygenase inhibitory activities of some novel 2-substituted 5-benzofuran hydroxamic acids” (J Med Chem, 1994) are IC50, ED50 and inhibition values, retold here.

Structures are written as SMILES.

Assay [1] has as its target T1, Polyunsaturated fatty acid 5-lipoxygenase (Rattus norvegicus, UniProt P12527).
T1 sequence (P12527 whole entry): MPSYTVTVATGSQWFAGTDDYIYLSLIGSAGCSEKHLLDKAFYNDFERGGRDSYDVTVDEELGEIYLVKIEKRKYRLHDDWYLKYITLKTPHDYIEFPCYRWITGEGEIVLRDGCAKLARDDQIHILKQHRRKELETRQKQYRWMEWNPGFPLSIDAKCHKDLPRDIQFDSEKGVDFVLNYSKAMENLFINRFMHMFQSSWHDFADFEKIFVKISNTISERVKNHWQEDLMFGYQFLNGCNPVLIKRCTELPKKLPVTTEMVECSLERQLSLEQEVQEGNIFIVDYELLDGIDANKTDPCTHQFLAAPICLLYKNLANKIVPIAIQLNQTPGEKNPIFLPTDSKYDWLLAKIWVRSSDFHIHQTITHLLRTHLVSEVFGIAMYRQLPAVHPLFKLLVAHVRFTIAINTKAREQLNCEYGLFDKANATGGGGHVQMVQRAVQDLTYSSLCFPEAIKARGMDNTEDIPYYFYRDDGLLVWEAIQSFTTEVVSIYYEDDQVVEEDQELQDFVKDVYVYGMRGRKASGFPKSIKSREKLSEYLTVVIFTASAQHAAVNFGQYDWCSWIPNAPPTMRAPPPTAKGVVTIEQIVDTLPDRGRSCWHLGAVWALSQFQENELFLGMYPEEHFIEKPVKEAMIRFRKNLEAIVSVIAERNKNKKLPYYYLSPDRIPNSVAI
Nature of the assay: In vitro inhibition of 5-lipoxygenase (5-HETE) derived from the 9000xg supernatant of RBL broken cell assay. Type of assay: cell-based. Summed up: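 RBL-1 cells grown in suspension, washed, suspended at 5 × 10^7 cells/mL in NaHPO4/CaCl2 buffer, homogenized at 0 °C, spun 9000g for 50 min. Supernatant preincubated with compound 5 min at 37 °C, then [14C]arachidonic acid added and incubated 20 min at 37 °C. Reaction stopped with 2 N formic acid. 5-HETE formation measured radiometrically.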

The target of assay [2] is T2, Polyunsaturated fatty acid 5-lipoxygenase (Mus musculus) (UniProt P48999).
T2 sequence (whole entry): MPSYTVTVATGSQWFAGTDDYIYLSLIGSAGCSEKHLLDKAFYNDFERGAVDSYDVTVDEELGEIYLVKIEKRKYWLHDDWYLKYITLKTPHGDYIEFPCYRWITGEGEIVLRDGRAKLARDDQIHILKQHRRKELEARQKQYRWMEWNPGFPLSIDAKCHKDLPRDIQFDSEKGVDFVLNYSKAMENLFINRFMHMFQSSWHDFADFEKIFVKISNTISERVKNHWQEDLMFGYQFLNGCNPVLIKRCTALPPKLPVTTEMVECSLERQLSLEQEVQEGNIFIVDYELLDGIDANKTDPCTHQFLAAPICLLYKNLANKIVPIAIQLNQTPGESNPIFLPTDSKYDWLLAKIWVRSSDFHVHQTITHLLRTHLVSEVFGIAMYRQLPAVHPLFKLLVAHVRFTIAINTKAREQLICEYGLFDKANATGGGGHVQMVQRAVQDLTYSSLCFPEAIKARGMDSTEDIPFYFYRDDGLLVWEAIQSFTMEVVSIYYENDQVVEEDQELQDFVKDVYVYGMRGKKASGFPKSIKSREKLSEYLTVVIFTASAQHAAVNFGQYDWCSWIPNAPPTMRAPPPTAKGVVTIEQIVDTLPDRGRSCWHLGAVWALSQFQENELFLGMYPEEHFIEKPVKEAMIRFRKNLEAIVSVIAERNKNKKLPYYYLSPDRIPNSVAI
As to the kind of experiment: In vivo inhibition of 5-lipoxygenase (LTC4) in the mouse zymosan peritonitis assay at an oral dose of 30 mg/Kg. Type of assay: functional, organism-based. The procedure, abridged:
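Male CD-1 mice (18–25 g) given compound orally in PEG 200. Zymosan-A (3 mg in 0.9% saline) injected ip 1 h later. Mice killed 15 min after zymosan; peritoneum lavaged with 10 μM indomethacin. Fluid extracted in cold 95% ethanol and dried. LTC4 measured by [3H]RIA on 1:20 dilution. Values are mean percent inhibition per animal ± SEM.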

`COc1ccc(C(=O)N(O)C(C)c2ccc3oc(-c4ccccc4)cc3c2)cc1OC` (configuration not stated) gave an IC50 in assay [1] of 200 nM. Molecule `CC(=O)N(O)C(C)c1ccc2oc(-c3ccccc3)cc2c1` (configuration not stated) returned an IC50 in assay [1] of 490 nM. The same molecule displayed an ED50 in assay [2] of 22.1 mg/kg. In turn, `COCC(=O)N(O)C(C)c1ccc2oc(-c3ccccc3)cc2c1` (configuration not stated) registered an IC50 in assay [1] of 160 nM. Further, the 50% effect level in assay [2] (ED50) was put at a dose of 18.6 mg/kg. For `CC(c1cc2ccccc2s1)N(O)C(N)=O` (configuration not stated), the 50% effect level in assay [2] (ED50) was put at a dose of 2.71 mg/kg. Consider `CCCCCCCCCCc1cc2cc(C(C)N(O)C(=O)CCCC(=O)OC)ccc2o1` (configuration not stated), for which, in assay [1], the IC50 was 150 nM. Further, the inhibition in assay [2] was determined as 37.3%. Taken in the same sequence, the figures for `CC(c1ccc2oc(-c3ccccc3)cc2c1)N(O)C(=O)c1ccco1` (configuration not stated) were 40 nM and 32.9%. As for `COC(=O)CCCC(=O)N(O)C(C)c1ccc2oc(-c3ccccc3)cc2c1` (configuration not stated), the IC50 in assay [1] is 60 nM. The same measure, in the same setting: for `COc1cccc(OC)c1C(=O)N(O)C(C)c1ccc2oc(-c3ccccc3)cc2c1` (configuration not stated) the value was 3000 nM. Molecule `CCCCc1cc2cc(C(C)N(O)C(C)=O)ccc2o1` (configuration not stated) had an IC50 in assay [1] of 50 nM. In assay [2], this molecule displayed an inhibition of 41.4%. Molecule `CC(c1ccc2oc(-c3ccccc3)cc2c1)N(O)C(N)=O` (configuration not stated) had an IC50 in assay [1] of 410 nM. In addition, the ED50 in assay [2] is 10.3 mg/kg. The like results for `COc1cc(-c2cc3cc(C(C)N(O)C(N)=O)ccc3o2)cc(OC)c1OC` (configuration not stated) were, in that order, 50 nM and 17.5 mg/kg.

`COc1ccc2cc(-c3cc4cc(C(C)N(O)C(C)=O)ccc4o3)ccc2c1` (configuration not stated): the IC50 in assay [1] came to 120 nM. In assay [2], this molecule gave an inhibition of 25.6%.

Turning to `COC(=O)CCCC(=O)N(O)C(C)c1ccc2oc(-c3cc(OC)c(OC)c(OC)c3)cc2c1` (configuration not stated), the IC50 in assay [1] is 40 nM. In assay [2], this molecule yielded an inhibition of 42.1%.

`COc1cc(-c2cc3cc(C(C)N(O)C(C)=O)ccc3o2)cc(OC)c1OC` (configuration not stated) came in with an IC50 in assay [1] of 310 nM. Further, in assay [2], the inhibition was 42.1%. `CCOC(=O)CCC(=O)N(O)C(C)c1ccc2oc(-c3ccccc3)cc2c1` (configuration not stated) came in with an IC50 in assay [1] of 50 nM. Take `CC(c1ccc2oc(-c3ccccc3)cc2c1)N(O)C(=O)CO` (configuration not stated): the IC50 in assay [1] came out at 700 nM. In assay [2], the 50% effect level (ED50) was put at a dose of 27.5 mg/kg.

`CC(c1ccc2oc(-c3ccccc3)cc2c1)N(O)C(=O)c1cccs1` (configuration not stated) displayed an IC50 in assay [1] of 250 nM. Also, in assay [2], the inhibition was found to be 29.1%. `CC(c1ccc2oc(-c3ccccc3)cc2c1)N(O)C(=O)c1ccccc1` (configuration not stated) yielded an inhibition in assay [2] of 46.2%. As for `CC(=O)N(O)C(C)c1ccc(OCCc2ccccc2)cc1` (configuration not stated), the IC50 in assay [1] is 410 nM.

For `CCCCc1cc2cc(C(C)N(O)C(=O)CCCC(=O)OC)ccc2o1` (configuration not stated), half-maximal inhibition in assay [1] (IC50) was put at 50 nM. In assay [2], this molecule had an inhibition of 28.6%. The like results for `CCCCCCCCCCc1cc2cc(C(C)N(O)C(C)=O)ccc2o1` (configuration not stated) were, in that order, 410 nM and 19.5%. The like results for `CC(=O)OCC(=O)N(O)C(C)c1ccc2oc(-c3ccccc3)cc2c1` (configuration not stated) were, in that order, 160 nM and 18.9%.
